The values that follow come from PubChem BioAssay AID588705 (Broad Institute, 2011).

Activity calls are given as the source filed them. The rule behind the calls is not given here.

For the first assay, the system named is MDA-MB-231 viability, CellTiter-Glo luminescence, 72 h. Nature of the assay: MDA-MB-231 breast cancer cell cytotoxicity, dose response, CellTiter-Glo luminescence, dry powder (AID 588705).
Details: not given
Put shortly:
(§1)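 Material: MDA231 (MDA-MB-231) human breast cancer cell line | Amount: 1000 cells/well | Medium: Serum-free DMEM/MEGM screening medium | Incubation: 72 h compound exposure after 24 h attachment | Signal: CellTiter-Glo luminescence for cell viability | Benchmarks: DMSO-only negative control wells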
As for `CC(C)(C)c1ccc2c(c1)OC(C(=O)N/N=C/c1ccc[nH]1)CO2` (configuration not stated), the AC50 is 14.7 µM.

With `Cc1cc(Cl)ccc1OCC(=O)N/N=C/c1ccc[nH]1`, the AC50 was 16.7 µM. Take `O=C(COc1cc(Cl)ccc1Cl)N/N=C/c1ccc[nH]1`: the AC50 is 7.24 µM. The same measure, in the same setting: the same measure for `O=C(COc1ccc(Cl)cc1Cl)N/N=C/c1cnc[nH]1`: 31.6 µM; for `O=C(COc1ccc(Cl)cc1Cl)N/N=C/c1ccc[nH]1`: 47.6 µM. Still for that read-out and setting: the same measure for `O=C(COc1c(Cl)cc(Cl)cc1Cl)N/N=C/c1ccc[nH]1`: 2.81 µM.

Tested on in a further assay: not listed separately
The assay is described as above. The following applies: MDA-MB-231 viability, CellTiter-Glo luminescence, 72 h. In outline: as §1
Take `O=C(N/N=C/c1ccc[nH]1)c1cc2ccccc2o1`: the outcome was inactive.
